Published values from different studies.
Each line is one published result; the experiments were not run side by side.
Target: SRSF protein kinase 1 (SRPK1, Homo sapiens, UniProt Q96SB4)

COc1cccc2c(NCc3ccccc3)nc(-n3c(N)nc4ccccc43)nc12  inhibition (target engagement in cells; inhibitor; chemoproteomics; 20 mM): 5.7%
CC(C)(O)[C@H]1CC[C@H](Nc2ccc3ncc(-c4cccc(C(F)(F)F)c4)n3n2)CC1  remaining activity (enzyme activity; inhibitor; 1 µM): 100%
CNC(=O)c1ccc(Nc2ncc(C(F)(F)F)c(NCc3nccnc3N(C)S(C)(=O)=O)n2)cc1  remaining binding (cell-free assay; competition with immobilised ligand; 0.1 µM): 51%
CCN(CC)c1ccc(C2=NNC(=O)CC2C)cc1[N+](=O)[O-] (stereo not drawn)  remaining activity (enzyme activity; inhibitor; 10 µM): 94%
CC(C)(C)c1nc(-c2cccc(NS(=O)(=O)c3c(F)cccc3F)c2F)c(-c2ccnc(N)n2)s1  remaining activity (enzyme activity; inhibitor; radiometric; 1 µM): 105%
O=C(Nc1cnn(-c2csc(C(=O)NC3COC3)c2)c1)Nc1c(F)cccc1Cl  remaining activity (enzyme activity; inhibitor; 5 µM): 104%
COc1cc(Cl)c(C(=O)N[C@@H](CN[C@H]2CC[C@@H](N)CC2)Cc2ccc(C#N)cc2)cc1-c1ccc(CN[C@H](C)c2ccc(C)cc2)o1  remaining activity (enzyme activity; inhibitor; 1 µM): 99%
Oc1cccc(-c2nc(N3CCOCC3)c3oc4ncccc4c3n2)c1  remaining activity (enzyme activity; inhibitor; 10 µM): 116%
Cc1cnc(NC2CCOCC2)nc1-n1cnc(C(=O)NC(CN)c2cc(F)cc(Cl)c2)c1 (stereo not drawn)  remaining activity (enzyme activity; inhibitor; radiometric; 1 µM): 96%
COc1ccc(COc2ccc(Cc3cnc(N)nc3N)cc2OC)cc1  remaining signal (cell-free assay; 0.5 µM): 90.4%
CN(c1ncccc1CNc1nc(Nc2ccc3c(c2)CC(=O)N3)ncc1C(F)(F)F)S(C)(=O)=O  inhibition (enzyme activity; inhibitor; 1 µM): 33.5%
O=C(N1CCS(=O)(=O)CC1)N1C[C@H](c2ccc(OC(F)(F)F)cc2)C[C@H](c2nc(C3CC3)no2)C1  remaining binding (cell-free assay; competition with immobilised ligand; 1 µM): 100%
COc1cc2ncnc(Nc3ccc(Oc4ccccc4)c(C)c3C)c2cc1OC  inhibition (enzyme activity; inhibitor; 1 µM): 1%
CC(C)(C)C(=O)c1sc(NC2CCCCC2)nc1N  remaining activity (enzyme activity; inhibitor; 10 µM): 92%
Nc1nc(Nc2ccc(S(N)(=O)=O)cc2)nn1C(=O)c1c(F)cccc1F  remaining signal (cell-free assay; 0.5 µM): 86.4%
O=C(NCCCC1CCCCC1)c1ccc(CNC(=O)c2cnn(-c3ccccc3)c2C(F)(F)F)cc1  remaining binding (cell-free assay; competition with immobilised ligand; 0.1 µM): 95%
CN1CC(Oc2cnc(C#N)cc2-c2ccn3nc(NC(=O)C4CC4)cc3c2)C1  inhibition (enzyme activity; inhibitor; 1 µM): -2%
COc1cc(Nc2cnc(C#N)c(O[C@H](C)CN(C)C)n2)ncc1-c1cnn(C)c1  remaining activity (enzyme activity; inhibitor; radiometric; 1 µM): 89%
Cc1ccc(NC(=O)c2ccc(C)c(C(F)(F)F)c2)cc1C#Cc1nn(C2CCC(O)CC2)c2ncnc(N)c12 (stereo not drawn)  remaining signal (cell-free assay; 10 µM): 106%
CNC(=O)c1cc(Oc2ccc(NC(=O)Nc3ccc(Cl)c(C(F)(F)F)c3)cc2)ccn1  inhibition (enzyme activity; inhibitor; 0.3 µM): -2%
COc1cc(/C=C/C(=O)CC(=O)/C=C/c2ccc(O)c(OC)c2)ccc1O  activity vs control (enzyme activity; inhibitor; 1 µM): 57%
N#CC1(c2ccccn2)CCN(Cc2cc(C(=O)N3CCCC3)c(=O)n3ccccc23)CC1  remaining binding (cell-free assay; competition with immobilised ligand; 1 µM): 85%
Cc1ccc(NC(=O)c2ccc(CN3CCN(C)CC3)cc2)cc1Nc1nc(-c2cccnc2)cs1  remaining signal (cell-free assay; 0.5 µM): 98.9%
FC(F)(F)Oc1cccc(-c2cnc3ccc(-c4ccncc4)nn23)c1  activity vs control (enzyme activity; inhibitor; radiometric; 5 µM): 96%
Cc1cc(-n2nc(Cc3cc(F)cc(C(F)(F)F)c3)nc2C)ccc1C(N)=O  remaining binding (cell-free assay; competition with immobilised ligand; 1 µM): 81%
O=C(Nc1cnn(-c2csc(C(=O)NC3COC3)c2)c1)Nc1ccccc1Cl  remaining activity (enzyme activity; inhibitor; 5 µM): 98.7%
Cc1ccc(Nc2nccc(N(C)c3ccc4c(C)n(C)nc4c3)n2)cc1S(N)(=O)=O  inhibition (enzyme activity; inhibitor; 0.3 µM): -7%
O=C(NCc1ncc(C(F)(F)F)cc1Cl)c1ccc2c(c1)C1(CCS(=O)(=O)CC1)[C@H](C1CC1)N2S(=O)(=O)c1ccc(F)cc1  remaining binding (cell-free assay; competition with immobilised ligand; 1 µM): 72%
CC(C)c1ccc(NC(=O)c2cccs2)c(-c2nc3ccccc3[nH]c2=O)c1  activity vs control (enzyme activity; inhibitor; 1 µM): 100%
CO[C@H]1CC[C@H](CNc2ccc(S(=O)(=O)NC(=O)c3ccc(N4CCN(CC5=C(c6ccc(Cl)cc6)CC(C)(C)CC5)CC4)cc3Oc3cnc4[nH]ccc4c3)cc2[N+](=O)[O-])CC1  remaining binding (cell-free assay; competition with immobilised ligand; 1 µM): 96%
Cc1ccc(C(=O)Nc2ccc(CN3CCN(C)CC3)c(C(F)(F)F)c2)cc1C#Cc1cnc2cccnn12  remaining activity (enzyme activity; inhibitor; 23.5 nM): 98%
CCN(CC)CCNC(=O)c1c(C)[nH]c(/C=C2\C(=O)Nc3ccc(F)cc32)c1C  inhibition (enzyme activity; inhibitor; 10 µM): 9%
CS(=O)(=O)N1CCCC(NC(=O)[C@H](CCC2CCCCC2)NC(=O)c2ccc(CNC(=O)c3cnc4ccccn34)cc2)C1 (stereo partly drawn)  remaining binding (cell-free assay; competition with immobilised ligand; 0.1 µM): 74%
